From PubChem BioAssay
HTRA1 inhibitor – HTRA1 (human) protease inhibition | inhibition, % at 5.96 µM | AID 504803 | recombinant HTRA1, FP-rhodamine activity-based probe, fluorescence polarization | 340,000 tested, 0.5% active | Q92743; in the data active means inhibition above about 36%
ABHD4 inh – inhibitors of mouse ABHD4; purified mABHD4, FP-Rh probe fluorescence polarization; inhibition, % at 8.92 µM; Q8VD66; 370,000 tested, 0.54% active; AID 720543;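 active means inhibition exceeding the mean over every tested compound plus 3 SD, cut at about 30% in these data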
Target sequence (Q8VD66 whole entry, looked up): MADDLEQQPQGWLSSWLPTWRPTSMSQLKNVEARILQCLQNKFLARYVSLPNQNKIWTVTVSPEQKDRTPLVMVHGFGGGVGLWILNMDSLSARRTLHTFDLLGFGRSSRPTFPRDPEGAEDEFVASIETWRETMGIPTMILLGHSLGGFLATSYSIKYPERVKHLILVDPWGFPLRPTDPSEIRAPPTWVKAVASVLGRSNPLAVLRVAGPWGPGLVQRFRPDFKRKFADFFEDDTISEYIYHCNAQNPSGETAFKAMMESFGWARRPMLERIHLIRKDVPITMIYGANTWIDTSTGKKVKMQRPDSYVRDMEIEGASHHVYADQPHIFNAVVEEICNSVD
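assay system = mABHD4 protein | compound dosing = single nominal dose of 8.92 µM, 0.89% DMSO final | read-out basis = percent inhibition of probe binding, normalized to plate controls | schedule = Enzyme–compound pre-incubation 45 min, then probe 60 min, both 25 °C | detection = fluorescence polarization, excitation 525 nm, emission 598 nm, BODIPY TMR filters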
SIAE inh – human SIAE inhibition, primary screen | inhibition, % at 9.66 µM | Q9HAT2 | SIAE FP-Rh probe binding, fluorescence polarization | AID 1053197 | 370,000 tested, 0.69% active;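 active means inhibition above a cutoff: mean of compounds within the control limits plus 3 SD of those, cut at about 17% in these data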
PRMT1 inh – inhibitors of human PRMT1; Q99873; recombinant PRMT1, activity-based probe fluorescence polarization; inhibition, % at 2.79 µM; 370,000 tested, 1.3% active;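 active means inhibition above about 21% made by adding two undisclosed values, limit read from the data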
Target sequence (Q99873 whole entry, looked up): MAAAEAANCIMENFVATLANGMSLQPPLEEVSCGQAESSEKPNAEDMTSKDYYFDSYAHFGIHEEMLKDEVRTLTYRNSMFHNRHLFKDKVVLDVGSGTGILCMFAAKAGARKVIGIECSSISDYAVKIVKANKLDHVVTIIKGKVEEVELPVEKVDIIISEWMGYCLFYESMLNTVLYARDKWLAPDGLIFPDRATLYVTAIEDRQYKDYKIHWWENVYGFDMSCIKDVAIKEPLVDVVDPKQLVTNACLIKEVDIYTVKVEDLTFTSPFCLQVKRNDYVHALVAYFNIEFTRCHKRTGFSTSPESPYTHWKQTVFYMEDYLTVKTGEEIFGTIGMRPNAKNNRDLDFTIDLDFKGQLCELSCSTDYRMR
TCR CD3 inh – blocks the human TCR-CD3 interaction; TAMRA-labeled TCR probe fluorescence, biochemical; inhibition, % at 9.4 µM; 360,000 tested, 0.37% active;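 further: recombinant mutant TCR 2C K166C tagged with TAMRA read by polarization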
HTRA1 conf – HTRA1 (human) inhibition, confirmation. inhibition, % at 5.96 µM. shares compounds with HTRA1 inhibitor. AID 540248. recombinant HTRA1, FP-rhodamine activity-based probe, fluorescence polarization. 1,600 tested, 66% active;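 active means mean inhibition over three repeats above a set limit taken from the earlier primary screen, cut at about 37% in these data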;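 further: inhibitors block probe binding so polarization drops and inhibition rises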
BSA TAMRA ctr – interferes with TAMRA-BSA probe, flagging TCR-CD3 hits. shares compounds with TCR CD3 inh. TAMRA-labeled BSA probe fluorescence counterscreen. inhibition, % at 9.4 µM. 1,200 tested, 10% active; in the data active means inhibition above about 23%
TCR-CD3 inh conf – confirmation of human TCR-CD3 interaction inhibitors; inhibition, % at 9.4 µM; AID 652036; TAMRA-labeled TCR probe fluorescence binding assay; shares compounds with TCR CD3 inh; 1,200 tested, 48% active
PRMT1 inh conf – confirmation of human PRMT1 inhibitors; recombinant His-PRMT1, activity-based probe fluorescence polarization; 3,300 tested, 42% active; inhibition, % at 2.79 µM; shares compounds with PRMT1 inh;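 active means mean inhibition across replicates above the hit cutoff derived for the earlier primary screen, cut at about 22% in these data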
ABHD4 confirm – ABHD4 (mouse) inhibition, FP confirmation. shares compounds with ABHD4 inh. purified mABHD4, FP-Rh probe fluorescence polarization. inhibition, % at 8.92 µM. 1,800 tested, 55% active. AID 720658;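 active means mean inhibition across replicates above the hit cutoff set in the primary screen, cut at about 30% in these data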
Large screens that a line does not name were inactive (follow-up assays come after a bar, where shown). Most compounds without a hit are left out; they make up all but 2.6% or so of the library. Unless noted, no stated cut-off is given here; in the data, active means inhibition above about 19%; inactive means the rest.

O=C(/C=C/c1ccccc1)c1cc(Br)ccc(=O)c1O	HTRA1 inhibitor 58.3, ABHD4 inh 37.4, PRMT1 inh 34.2 | HTRA1 conf 65.2 | PRMT1 inh conf 27.9 | ABHD4 confirm inactive
O=S(=O)(c1ccc2nc(-c3ccco3)c(-c3ccco3)nc2c1)N1CCOCC1	HTRA1 inhibitor 41, ABHD4 inh 56, PRMT1 inh 52 | HTRA1 conf inactive | PRMT1 inh conf 69 | ABHD4 confirm inactive
O=C(CN1CCN(c2nc(-c3ccccc3)cs2)CC1)Nc1ccc(Cl)cc1	none (no result: HTRA1 inhibitor, TCR CD3 inh)
O=C(Nc1nnc([C@@H]2C[C@H](O)[C@@H](CO)O2)s1)c1cccc(Oc2ccccc2)c1	none (no result: HTRA1 inhibitor)
CN(C)S(=O)(=O)c1cccc(C(=O)N2CCc3ccccc32)c1	none
Nc1ccc(N(c2ccccc2)c2ccc(N)cc2)cc1	HTRA1 inhibitor 64.8, ABHD4 inh 38.5 | HTRA1 conf 53.6 | ABHD4 confirm 47.8
Cc1cccc2sc(NNC(=O)c3cc(=O)c4ccccc4o3)nc12	HTRA1 inhibitor 37.5, ABHD4 inh 29.9 | HTRA1 conf 63.9 | ABHD4 confirm 43.7
O=C(CCc1ccccc1)N[C@H]1[C@H](OCc2ccccc2)CCC[C@@]12C(=O)N(Cc1ccccc1)c1ccccc12	none (no result: HTRA1 inhibitor, TCR CD3 inh)
O=C(Cc1ccc(Cl)cc1)N/N=C/c1ccc(O)c(O)c1	HTRA1 inhibitor 63, ABHD4 inh 33 | HTRA1 conf 68 | ABHD4 confirm inactive
O=C1C=C(c2c(O)ccc3ccccc23)c2ccccc2C1=O	HTRA1 inhibitor 46.5, ABHD4 inh 52.5, PRMT1 inh 40.9 | HTRA1 conf 47.8 | PRMT1 inh conf 39.7 | ABHD4 confirm 55.4
COc1ccc2c(c1)CNC2CS(=O)(=O)NC1CCCC1 (stereo not given)	none (no result: HTRA1 inhibitor, TCR CD3 inh)
CCOC(=O)C1CCCN(C(=O)c2cc(-c3ccncc3)nc3ccccc23)C1 (stereo not given)	none
O=C(OC12CCCN(C1)/C(=C/c1ccncc1)C2)c1ccco1 (stereo not given)	none (no result: HTRA1 inhibitor, TCR CD3 inh)
O=C(CCCN1C(=O)/C(=C/c2cccs2)SC1=S)NNC(=O)c1ccccc1O	HTRA1 inhibitor 57, TCR CD3 inh 31 | HTRA1 conf 72 | BSA TAMRA ctr inactive | TCR-CD3 inh conf 31
Cn1c(N)c(C(=O)CCc2ccccc2)c(=O)n(C)c1=O	none (no result: HTRA1 inhibitor)
O=C1c2ccccc2-c2onc3c(N4CCN(CCO)CC4)cc(N4CCN(C(=O)c5ccco5)CC4)c1c23	HTRA1 inhibitor 67, ABHD4 inh 35 | HTRA1 conf 72 | ABHD4 confirm 43
CN(Cc1cc(Cl)cc(Cl)c1O)Cc1c(O)ccc2ccccc12	HTRA1 inhibitor 52, ABHD4 inh 30 | HTRA1 conf 62 | ABHD4 confirm inactive
COc1cc2c(cc1OC)/C(=C/C#N)NC(C)(C)C2	none
Cc1ccc(Nc2nc(-c3ccc(S(=O)(=O)N4CCCC4)cc3)cs2)cc1C	none (no result: ABHD4 inh, SIAE inh, PRMT1 inh, TCR CD3 inh)
Cc1c2ccccc2nc2c(F)c(NC(C)C)c(F)c(F)c12	HTRA1 inhibitor 57, ABHD4 inh 47 | HTRA1 conf inactive | ABHD4 confirm inactive
CC(=O)c1c(N2CCCC2)nc(=S)n(-c2ccccc2)c1C	none
Oc1ccc(-c2csc(-c3ccccc3)n2)cc1O	HTRA1 inhibitor 59, ABHD4 inh 31 | HTRA1 conf 48 | ABHD4 confirm 31
CCn1c(CSc2nc3ccccc3s2)nnc1SCC(=O)c1ccc(O)c(O)c1	HTRA1 inhibitor 55, TCR CD3 inh 23 | HTRA1 conf 86 | BSA TAMRA ctr inactive | TCR-CD3 inh conf 29
NC(=S)N/N=C/c1c(O)c(Br)cc2oc3c(c12)CCCC3	HTRA1 inhibitor 53, TCR CD3 inh 43 | HTRA1 conf 48 | BSA TAMRA ctr inactive | TCR-CD3 inh conf 28
O=c1oc2ccccc2c(O)c1Cc1cc(Cl)c2cccnc2c1O	HTRA1 inhibitor 52, ABHD4 inh 33 | HTRA1 conf 54 | ABHD4 confirm inactive
O=C1c2ccccc2C(=O)c2c1cccc2N1CCCC1	HTRA1 inhibitor 45, ABHD4 inh 33 | HTRA1 conf 49 | ABHD4 confirm 57
COc1ccc(OC)c(S(=O)(=O)N2CCC(c3cn4ccccc4n3)CC2)c1	none (no result: HTRA1 inhibitor, TCR CD3 inh)
O=C1CN(S(=O)(=O)c2cc(Br)ccc2Br)CCN1	none
Cc1ccccc1N1CCN(S(=O)(=O)c2ccc3c(c2)oc(=O)n3C)CC1	none (no result: HTRA1 inhibitor, TCR CD3 inh)
CN(C)c1ccc(CCc2ccc(N)cc2)cc1	none
O=S(c1ccccc1O)S(=O)c1ccccc1O (stereo not given)	HTRA1 inhibitor 40, ABHD4 inh 37, PRMT1 inh 88 | HTRA1 conf inactive | PRMT1 inh conf 95 | ABHD4 confirm 34
NS(=O)(=O)c1ccc(CCNC(=O)c2cccc3ccccc23)cc1	none
C=CCN(CC#CCN(C)C(=O)c1cccn1C(=O)OC(C)(C)C)Cc1ccc(OC)cc1OC	none (no result: HTRA1 inhibitor, TCR CD3 inh)
COCCN1C(=O)C2=C(C1=O)C1N(C)c3ccccc3[C@@]13C[C@@H](CO)N(S(=O)(=O)c1ccc(OC)cc1)C3=N2 (stereo not given in full)	none (no result: HTRA1 inhibitor, TCR CD3 inh)
O=C1NC(=O)C(=Cc2ccccc2)N1	none
CCCCCn1nnnc1C1(C)CN(S(C)(=O)=O)CC(=O)N1Cc1ccco1 (stereo not given)	none (no result: HTRA1 inhibitor, TCR CD3 inh)
COc1cccc(/C=N/NC(=O)c2c(C)nc3ccc(Cl)cn23)c1O	HTRA1 inhibitor 61.6, ABHD4 inh 35.1 | HTRA1 conf 64.7 | ABHD4 confirm 54.6
Cc1nc2ccccc2c(=O)n1/N=C/c1ccc(O)c(O)c1O	HTRA1 inhibitor 49.0, ABHD4 inh 44.3, TCR CD3 inh 40.8 | HTRA1 conf 55.5 | BSA TAMRA ctr inactive | TCR-CD3 inh conf 24.9 | ABHD4 confirm inactive
CCOC(=O)c1c(N)sc(=S)c2c1CCC2	HTRA1 inhibitor 38.3, ABHD4 inh 41.6, PRMT1 inh 27.3 | HTRA1 conf inactive | PRMT1 inh conf inactive | ABHD4 confirm inactive
COc1cccc(NC(=O)C2CCCN2C(=O)NCc2ccccc2)c1 (stereo not given)	none (no result: HTRA1 inhibitor, TCR CD3 inh)
CCN1Cc2nnn(Cc3ccc(C)cc3)c2-c2ccccc2S1(=O)=O	none (no result: HTRA1 inhibitor, TCR CD3 inh)
